Data: ChEMBL document CHEMBL5678815 (Clin Cancer Res, 2017)
Activity calls are given as the source filed them. The rule behind the calls is not given here.

How the values were obtained:
[1] = system: Epidermal growth factor receptor (Homo sapiens), P00533 [L861Q]; experiment: Inhibition of human EGFR L861Q mutant assessed as remaining activity at 1 uM by ATP-competition binding assay relative to control
Method in brief: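 KINOMEscan ATP-site-dependent competition binding assay across a 395-kinase human panel including mutants; compound tested at 1μM; binding expressed relative to control signal.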

[2] = system: Mast/stem cell growth factor receptor Kit (Homo sapiens), P10721 [D816V]; experiment: Inhibition of human KIT D816V mutant assessed as remaining activity at 1 uM by ATP-competition binding assay relative to control
Sequence of Mast/stem cell growth factor receptor Kit (Homo sapiens), P10721 [D816V] (P10721 whole entry D816V): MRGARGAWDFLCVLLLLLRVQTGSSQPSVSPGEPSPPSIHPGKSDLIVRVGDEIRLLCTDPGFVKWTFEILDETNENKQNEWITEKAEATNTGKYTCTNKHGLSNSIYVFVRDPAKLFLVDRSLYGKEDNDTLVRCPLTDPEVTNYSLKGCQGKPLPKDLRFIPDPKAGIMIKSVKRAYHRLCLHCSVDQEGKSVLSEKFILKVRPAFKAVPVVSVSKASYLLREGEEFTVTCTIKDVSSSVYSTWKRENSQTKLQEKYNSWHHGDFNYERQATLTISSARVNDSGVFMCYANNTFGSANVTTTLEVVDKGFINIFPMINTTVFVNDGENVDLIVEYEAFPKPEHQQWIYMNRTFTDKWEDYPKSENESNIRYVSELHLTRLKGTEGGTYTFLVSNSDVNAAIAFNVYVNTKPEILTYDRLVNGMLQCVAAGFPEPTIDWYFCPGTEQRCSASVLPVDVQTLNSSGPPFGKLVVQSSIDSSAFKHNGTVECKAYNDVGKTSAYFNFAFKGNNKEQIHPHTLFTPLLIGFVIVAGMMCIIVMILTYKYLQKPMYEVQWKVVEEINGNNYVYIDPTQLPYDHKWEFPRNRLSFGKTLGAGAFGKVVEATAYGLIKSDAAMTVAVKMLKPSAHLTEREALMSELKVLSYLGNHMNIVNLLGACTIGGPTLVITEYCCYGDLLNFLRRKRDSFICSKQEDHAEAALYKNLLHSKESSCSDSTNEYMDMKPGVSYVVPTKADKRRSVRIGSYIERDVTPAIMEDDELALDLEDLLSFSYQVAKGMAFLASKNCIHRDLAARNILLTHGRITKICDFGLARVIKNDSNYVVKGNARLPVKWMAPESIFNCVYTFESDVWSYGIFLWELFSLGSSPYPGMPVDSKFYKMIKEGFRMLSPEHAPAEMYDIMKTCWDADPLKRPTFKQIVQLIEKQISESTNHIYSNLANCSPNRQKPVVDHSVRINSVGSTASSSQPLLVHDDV
Method in brief: (§1)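 Single-point profiling at 1μM in an ATP-site-dependent competition binding assay across a panel of 395 human kinases, including mutant forms. The read-out is kinase binding signal in the presence of test agent, expressed as inhibition relative to the control signal. This screen assessed noncovalent binding interactions.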

[3] = target: Serine/threonine-protein kinase SIK1 (Homo sapiens) (UniProt P57059); experiment: Inhibition of human SIK assessed as remaining activity at 1 uM by ATP-competition binding assay relative to control
Method in brief: (§2)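 Single-concentration (1 μM) screen in an ATP-site-dependent competition binding assay (KINOMEscan, outsourced) covering 395 human kinases, mutants included. Non-covalent binding was read as the remaining signal relative to the control signal.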

[4] = target: Ephrin type-A receptor 2 (Homo sapiens) (UniProt P29317); experiment: Inhibition of human EPHA2 assessed as remaining activity at 1 uM by ATP-competition binding assay relative to control
Sequence of Ephrin type-A receptor 2 (Homo sapiens) (P29317 whole entry): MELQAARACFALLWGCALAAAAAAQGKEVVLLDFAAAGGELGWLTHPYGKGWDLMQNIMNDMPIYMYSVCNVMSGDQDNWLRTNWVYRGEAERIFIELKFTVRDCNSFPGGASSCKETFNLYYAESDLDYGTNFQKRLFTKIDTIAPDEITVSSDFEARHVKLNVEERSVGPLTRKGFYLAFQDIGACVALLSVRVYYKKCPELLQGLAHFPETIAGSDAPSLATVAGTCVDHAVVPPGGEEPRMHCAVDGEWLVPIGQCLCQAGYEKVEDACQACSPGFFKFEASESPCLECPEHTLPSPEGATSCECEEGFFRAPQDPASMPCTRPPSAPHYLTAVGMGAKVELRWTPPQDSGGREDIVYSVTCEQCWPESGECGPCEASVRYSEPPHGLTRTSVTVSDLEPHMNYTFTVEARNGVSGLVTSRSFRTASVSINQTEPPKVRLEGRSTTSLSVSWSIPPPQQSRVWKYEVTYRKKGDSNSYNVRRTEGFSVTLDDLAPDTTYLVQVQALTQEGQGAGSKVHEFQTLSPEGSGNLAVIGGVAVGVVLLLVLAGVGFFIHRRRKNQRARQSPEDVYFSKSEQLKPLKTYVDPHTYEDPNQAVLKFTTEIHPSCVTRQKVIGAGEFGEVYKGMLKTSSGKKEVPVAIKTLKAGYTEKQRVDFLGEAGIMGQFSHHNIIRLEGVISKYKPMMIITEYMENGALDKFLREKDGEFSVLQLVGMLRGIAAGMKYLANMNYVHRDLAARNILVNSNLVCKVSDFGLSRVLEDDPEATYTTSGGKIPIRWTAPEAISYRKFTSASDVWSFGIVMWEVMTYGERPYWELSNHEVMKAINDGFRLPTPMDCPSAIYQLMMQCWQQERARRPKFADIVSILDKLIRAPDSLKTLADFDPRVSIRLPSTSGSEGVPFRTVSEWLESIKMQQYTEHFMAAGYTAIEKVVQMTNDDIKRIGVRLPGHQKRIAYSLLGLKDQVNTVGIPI
Method in brief: (§3)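 KINOMEscan ATP-site-dependent competition binding panel of 395 human kinases, with compound tested at 1 μM. Binding is reported as remaining signal relative to control.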

[5] = target: Serine/threonine-protein kinase MAK (Homo sapiens) (UniProt P20794); experiment: Inhibition of human MAK assessed as remaining activity at 1 uM by ATP-competition binding assay relative to control; method in brief: as §1
[6] = target: Protein kinase C eta type (Homo sapiens) (UniProt P24723); experiment: Inhibition of human PRKCH assessed as remaining activity at 1 uM by ATP-competition binding assay relative to control; method in brief: as §2
[7] = target: Calcium/calmodulin-dependent protein kinase type 1G (Homo sapiens) (UniProt Q96NX5); experiment: Inhibition of human CAMK1G assessed as remaining activity at 1 uM by ATP-competition binding assay relative to control; method in brief: as §3
Sequence of Calcium/calmodulin-dependent protein kinase type 1G (Homo sapiens) (Q96NX5 whole entry): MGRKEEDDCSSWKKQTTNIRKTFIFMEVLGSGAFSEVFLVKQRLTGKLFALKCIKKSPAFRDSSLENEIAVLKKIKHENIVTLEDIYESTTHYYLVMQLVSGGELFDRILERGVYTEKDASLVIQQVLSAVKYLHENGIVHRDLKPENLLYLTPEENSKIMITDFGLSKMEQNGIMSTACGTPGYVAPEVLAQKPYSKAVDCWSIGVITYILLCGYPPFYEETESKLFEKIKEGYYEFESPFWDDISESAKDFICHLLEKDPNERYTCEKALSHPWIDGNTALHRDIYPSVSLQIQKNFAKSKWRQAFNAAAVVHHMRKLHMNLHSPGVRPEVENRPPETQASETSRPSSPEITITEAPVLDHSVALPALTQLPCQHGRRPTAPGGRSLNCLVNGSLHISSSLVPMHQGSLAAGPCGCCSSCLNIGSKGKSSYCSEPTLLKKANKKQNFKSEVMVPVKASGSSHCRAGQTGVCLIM

[8] = In vivo inhibition of BCR signaling in female […] mouse assessed as B-cell function at 25 mg/kg, po administered for 24 hrs and measured after stimulation with anti-IgM for 18 h by flow cytometry analysis relative to control; assay type: functional, Splenocyte; design: scale not given: the % may be the effect or the level left
Method in brief: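 Female C57BL/6 mice (5/group) received vehicle or 25 mg/kg drug by oral gavage at time zero, with spleens taken at time points from 3 to 24 h. Splenocytes were stimulated ex vivo with goat anti-mouse IgM at 10μg/mL for 18 h at 37°C in 5% CO2, then Fc-blocked and stained for CD19 plus CD69, CD86 or phospho-S6(S235/236), with 7-AAD to exclude dead cells. Read-out was flow cytometry on >5,000 gated CD19+ cells, compared with vehicle.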

[9] = target: Tyrosine-protein kinase Mer (Homo sapiens) (UniProt Q12866); experiment: Inhibition of human MERTK assessed as remaining activity at 1 uM by ATP-competition binding assay relative to control; method in brief: as §1
[10] = target: Casein kinase I isoform gamma-2 (Homo sapiens) (UniProt P78368); experiment: Inhibition of human CSNK1G2 assessed as remaining activity at 1 uM by ATP-competition binding assay relative to control; method in brief: as §3
Sequence of Casein kinase I isoform gamma-2 (Homo sapiens) (P78368 whole entry, looked up, canonical isoform): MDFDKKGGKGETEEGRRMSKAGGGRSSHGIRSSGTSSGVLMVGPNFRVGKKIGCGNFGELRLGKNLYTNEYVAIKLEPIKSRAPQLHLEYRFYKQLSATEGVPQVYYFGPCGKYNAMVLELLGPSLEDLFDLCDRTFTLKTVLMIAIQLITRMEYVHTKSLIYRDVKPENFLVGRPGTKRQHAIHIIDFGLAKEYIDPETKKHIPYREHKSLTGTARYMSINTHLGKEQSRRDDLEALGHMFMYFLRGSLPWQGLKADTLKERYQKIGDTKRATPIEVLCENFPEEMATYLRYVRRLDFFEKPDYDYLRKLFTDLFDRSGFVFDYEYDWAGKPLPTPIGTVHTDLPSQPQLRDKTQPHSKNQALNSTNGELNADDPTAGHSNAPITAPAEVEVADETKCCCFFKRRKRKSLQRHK

[11] = target: Casein kinase I isoform epsilon (Homo sapiens) (UniProt P49674); experiment: Inhibition of human CSNK1E assessed as remaining activity at 1 uM by ATP-competition binding assay relative to control; method in brief: as §3
[12] = target: Calcium/calmodulin-dependent protein kinase type II subunit gamma (Homo sapiens) (UniProt Q13555); experiment: Inhibition of human CAMK2G assessed as remaining activity at 1 uM by ATP-competition binding assay relative to control; method in brief: as §3
[13] = target: Proto-oncogene tyrosine-protein kinase Src (Homo sapiens) (UniProt P12931); experiment: Inhibition of human SRC assessed as remaining activity at 1 uM by ATP-competition binding assay relative to control; method in brief: as §2
Sequence of Proto-oncogene tyrosine-protein kinase Src (Homo sapiens) (P12931 2-536 limits assumed): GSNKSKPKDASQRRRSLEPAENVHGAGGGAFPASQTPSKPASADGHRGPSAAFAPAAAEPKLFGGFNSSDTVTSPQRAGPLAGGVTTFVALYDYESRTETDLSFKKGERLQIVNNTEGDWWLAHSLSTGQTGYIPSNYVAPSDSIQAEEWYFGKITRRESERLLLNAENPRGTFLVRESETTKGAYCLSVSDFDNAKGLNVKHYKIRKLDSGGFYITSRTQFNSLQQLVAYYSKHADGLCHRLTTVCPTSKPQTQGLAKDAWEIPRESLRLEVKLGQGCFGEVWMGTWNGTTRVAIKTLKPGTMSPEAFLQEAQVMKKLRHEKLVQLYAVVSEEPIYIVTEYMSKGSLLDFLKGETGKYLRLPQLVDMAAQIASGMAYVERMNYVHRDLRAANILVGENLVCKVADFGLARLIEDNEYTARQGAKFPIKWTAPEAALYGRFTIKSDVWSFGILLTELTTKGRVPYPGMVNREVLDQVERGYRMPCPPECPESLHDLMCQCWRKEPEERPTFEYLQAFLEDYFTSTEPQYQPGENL

[14] = target: Mitogen-activated protein kinase kinase kinase 20 (Homo sapiens) (UniProt Q9NYL2); experiment: Inhibition of human ZAK assessed as remaining activity at 1 uM by ATP-competition binding assay relative to control; method in brief: as §2
Sequence of Mitogen-activated protein kinase kinase kinase 20 (Homo sapiens) (Q9NYL2 2-800 limits assumed): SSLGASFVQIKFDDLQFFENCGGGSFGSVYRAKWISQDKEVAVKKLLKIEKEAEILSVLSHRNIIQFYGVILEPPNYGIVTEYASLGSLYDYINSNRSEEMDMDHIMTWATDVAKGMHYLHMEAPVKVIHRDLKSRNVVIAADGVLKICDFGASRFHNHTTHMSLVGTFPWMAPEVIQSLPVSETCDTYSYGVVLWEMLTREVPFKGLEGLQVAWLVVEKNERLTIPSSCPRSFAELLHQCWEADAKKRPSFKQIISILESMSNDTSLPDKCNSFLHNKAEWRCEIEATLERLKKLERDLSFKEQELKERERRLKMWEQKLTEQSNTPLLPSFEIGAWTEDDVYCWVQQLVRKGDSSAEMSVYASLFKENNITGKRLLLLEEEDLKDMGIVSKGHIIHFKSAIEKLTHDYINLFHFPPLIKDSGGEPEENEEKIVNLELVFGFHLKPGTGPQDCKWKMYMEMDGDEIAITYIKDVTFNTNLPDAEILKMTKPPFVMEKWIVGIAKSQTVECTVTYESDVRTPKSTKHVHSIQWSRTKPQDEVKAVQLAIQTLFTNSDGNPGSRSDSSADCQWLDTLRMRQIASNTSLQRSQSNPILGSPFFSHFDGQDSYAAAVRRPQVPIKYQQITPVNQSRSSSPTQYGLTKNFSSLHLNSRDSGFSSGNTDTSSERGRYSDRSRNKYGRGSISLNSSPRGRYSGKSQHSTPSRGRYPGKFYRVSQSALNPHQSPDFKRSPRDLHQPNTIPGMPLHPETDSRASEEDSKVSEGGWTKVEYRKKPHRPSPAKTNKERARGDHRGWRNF

[15] = system: Mast/stem cell growth factor receptor Kit (Homo sapiens), P10721 [V559D,T670I]; experiment: Inhibition of human KIT V559D/T670I mutant assessed as remaining activity at 1 uM by ATP-competition binding assay relative to control; method in brief: as §1
Sequence of Mast/stem cell growth factor receptor Kit (Homo sapiens), P10721 [V559D,T670I] (P10721 whole entry V559D/T670I): as the sequence (P10721 whole entry D816V) above, with V559D, T670I, V816D counted along it

[16] = target: Tyrosine-protein kinase BTK (Homo sapiens) (UniProt Q06187); conditions: dose < 100.0 nM
[17] = Antileukemic activity against human CLL mononuclear cells xenografted NSG mouse assessed as reduction in spleen cells at 0.3 to 0.16 mg/ml preadministered with compound via drinking water and measured after 3 weeks by flow cytometry analysis relative to control; assay type: functional, CLL mononuclear cell; design: scale not given: the % may be the effect or the level left; conditions: dose 0.3-0.16 mg/ml, at 0.16 to 0.3 mg/mL
Method in brief: (§4)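 Primary CLL patient mononuclear cells (1 × 10^8 per mouse) engrafted into NSG mice on day 0 after busulfan priming on day −1. Vehicle or drug was given in drinking water from day −1. Mice were killed 3 weeks after engraftment; spleens homogenized, filtered and RBC-lysed; whole blood collected. Six patients, 2–5 mice per patient; paired t-test per patient.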

[18] = target: Calcium/calmodulin-dependent protein kinase type II subunit alpha (Homo sapiens) (UniProt Q9UQM7); experiment: Inhibition of human CAMK2A assessed as remaining activity at 1 uM by ATP-competition binding assay relative to control; method in brief: as §3
[19] = system: Splenocyte; experiment: In vivo inhibition of BCR signaling in female […] mouse assessed as […] CD69 expression at 1 to 3 mg/kg, po administered and measured after stimulation with anti-IgM for 18 h by flow cytometry analysis; assay type: functional, organism-based; conditions: dose 1-3 mg/kg
Method in brief: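 Female C57BL/6 mice (5 per group per dose) were gavaged orally at 0.1–30 mg/kg. At 3 h, splenocytes were stimulated with anti-mouse IgM 10 μg/mL for 18 h at 37°C, 5% CO2. After Fc block, cells were stained for CD19 and CD69 with 7-AAD viability dye; >5,000 gated CD19+ cells acquired by flow cytometry.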

[20] = target: Atypical kinase COQ8B, mitochondrial (Homo sapiens) (UniProt Q96D53); experiment: Inhibition of human ADCK4 assessed as remaining activity at 1 uM by ATP-competition binding assay relative to control; method in brief: as §3
[21] = Antitumor activity against human CLL mononuclear cells xenografted NSG mouse assessed as inhibition in the phosphorylation of ERK at 0.3 mg/ml preadministered with compound via drinking water and measured after 3 weeks by flow cytometry analysis relative to control; assay type: functional; conditions: CLL mononuclear cell, 504 h; method in brief: as §4
[22] = target: 5'-AMP-activated protein kinase catalytic subunit alpha-2 (Homo sapiens) (UniProt P54646); experiment: Inhibition of human AMPK-alpha2 assessed as remaining activity at 1 uM by ATP-competition binding assay relative to control; method in brief: as §3
Sequence of 5'-AMP-activated protein kinase catalytic subunit alpha-2 (Homo sapiens) (P54646 whole entry, looked up): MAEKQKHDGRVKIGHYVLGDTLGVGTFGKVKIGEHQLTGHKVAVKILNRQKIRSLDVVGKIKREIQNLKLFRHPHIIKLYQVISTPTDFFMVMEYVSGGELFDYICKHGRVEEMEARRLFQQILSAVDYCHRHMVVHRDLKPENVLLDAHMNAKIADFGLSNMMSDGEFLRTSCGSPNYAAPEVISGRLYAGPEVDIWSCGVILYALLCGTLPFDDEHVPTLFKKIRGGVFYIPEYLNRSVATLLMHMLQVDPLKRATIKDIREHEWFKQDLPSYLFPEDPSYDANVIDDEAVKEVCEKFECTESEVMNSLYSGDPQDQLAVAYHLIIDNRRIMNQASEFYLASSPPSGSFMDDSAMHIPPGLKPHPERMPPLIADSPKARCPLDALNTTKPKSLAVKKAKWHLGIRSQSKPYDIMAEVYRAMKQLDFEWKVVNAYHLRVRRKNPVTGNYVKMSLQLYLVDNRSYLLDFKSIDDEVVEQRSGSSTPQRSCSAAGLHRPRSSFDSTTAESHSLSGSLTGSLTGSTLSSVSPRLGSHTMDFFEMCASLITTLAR

Work on `CC#CC(=O)N1CCC[C@H]1c1nc(-c2ccc(C(=O)Nc3ccccn3)cc2)c2c(N)nccn12` [ACALABRUTINIB] yielded an Activity [1] of 84%, an Activity [2] of 83% and an Activity [3] of 88%. The Activity [4] was 91%, the Activity [5] was 90% and the Activity [6] was 87%. For the same molecule, the Activity [7] was 95%, the Activity [8] was about 70% and the Activity [9] was 77%. For the same molecule, the Activity [10] was 82%, the Activity [11] was 90% and the Activity [12] was 84%. It also gave an Activity [13] of 78%, an Activity [14] of 84% and an Activity [15] of 55%. For the same molecule, the inhibition [16] was “Active”, the Activity [17] was 33% and the Activity [18] was 90%. For the same molecule, the Activity [19] was “Active”, the Activity [20] was 88% and the inhibition in vivo at 300 µg/mL [21] was 79%. It also gave an Activity [22] of 84%.
